From ChEMBL document CHEMBL1152445, “Modulation of multidrug resistance protein 1 (MRP1/ABCC1)-mediated multidrug resistance by bivalent apigenin homodimers and their derivatives” (J Med Chem, 2009)
Blank lines part the entries; values can stand above or below the compound they belong to. Activity calls are given as the source filed them. No cut-off for these calls is given here.

What was measured:
[1] = Cytotoxicity against human 2008/P cells after 5 days by MTS assay; format: cell-based; details: 120 h
[2] = Cytotoxicity against human 2008/MRP1 cells at 0.5 uM by MTS assay; format: cell-based; details: 2008/mrp1, 0.5 µM
[3] = Cytotoxicity against human 2008/MRP1 cells after 5 days by MTS assay; format: cell-based; details: 2008/MRP1, 120 h
[4] = Cytotoxicity against human 2008/P cells at 0.5 uM after 5 days by MTS assay; format: cell-based; details: 120 h
[5] = target: T1, Multidrug resistance-associated protein 1 (Homo sapiens, UniProt P33527); assay: Reversal of MRP1-mediated doxorubicin resistance in human 2008/MRP1 cells assessed as ratio of doxorubicin IC50 to doxorubicin IC50 in presence of compound at 0.5 uM; format: cell-based; details: 2008/mrp1, 0.5 µM
Homo sapiens = species: Homo sapiens; assay: Increase in doxorubicin accumulation in doxorubicin-co-incubated human 2008/P cells at 3 uM after 120 mins by spectrofluorimetry; format: functional
How it was run: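 5 × 10^5 cells of the parental ovarian line incubated 120 min at 37 °C with 20 μM doxorubicin plus 3 μM modulator, 0.3% DMSO as vehicle control. Cells washed twice with cold PBS pH 7.4 and lysed in 0.75 M HCl/0.2% Triton X-100 in isopropanol, then 20 min at 37 °C. Supernatant fluorescence read at ex 460/em 610 nm. Duplicate, three repeats, mean ± SEM.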

[6] = target: T1, Multidrug resistance-associated protein 1; assay: Reversal of MRP1-mediated doxorubicin resistance in doxorubicin co-incubated human 2008/MRP1 cells assessed as increase in doxorubicin accumulation at 3 uM after 120 mins by spectrofluorimetry relative to control; format: cell-based; details: 2008/mrp1, 2 h
[7] = target: T1, Multidrug resistance-associated protein 1; assay: Reversal of MRP1-mediated doxorubicin resistance in doxorubicin co-incubated human 2008/MRP1 cells assessed as effect on doxorubicin accumulation at […] after 120 mins by spectrofluorimetry; format: cell-based; details: 2008/mrp1, 2 h
[8] = Anticancer activity against human 2008/P cells after 5 days by MTS assay; format: functional, cell-based; details: 120 h
[9] = Anticancer activity against human 2008/MRP1 cells after 5 days by MTS assay; format: functional, cell-based; details: 2008/MRP1, 120 h
[10] = Selectivity ratio of IC50 for human 2008/MRP1 cells to IC50 for human 2008/P cells; format: functional
How it was run: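 Ratio of doxorubicin or etoposide IC50 in the MRP1 transfectant to IC50 in the parental line. Both IC50 values come from the 5-day MTS proliferation assay without modulator.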

Mus musculus = assay: Potentiation of vincristine-efficacy in nude mouse model assessed as regression of tumor volume at 8 mg/kg in presence of 0.5 mg/kg vincristine; format: functional
[11] = target: ATP-binding cassette sub-family C member 2 (Homo sapiens, UniProt Q92887); assay: Inhibition of MRP2
Sequence of ATP-binding cassette sub-family C member 2 (Q92887 whole entry): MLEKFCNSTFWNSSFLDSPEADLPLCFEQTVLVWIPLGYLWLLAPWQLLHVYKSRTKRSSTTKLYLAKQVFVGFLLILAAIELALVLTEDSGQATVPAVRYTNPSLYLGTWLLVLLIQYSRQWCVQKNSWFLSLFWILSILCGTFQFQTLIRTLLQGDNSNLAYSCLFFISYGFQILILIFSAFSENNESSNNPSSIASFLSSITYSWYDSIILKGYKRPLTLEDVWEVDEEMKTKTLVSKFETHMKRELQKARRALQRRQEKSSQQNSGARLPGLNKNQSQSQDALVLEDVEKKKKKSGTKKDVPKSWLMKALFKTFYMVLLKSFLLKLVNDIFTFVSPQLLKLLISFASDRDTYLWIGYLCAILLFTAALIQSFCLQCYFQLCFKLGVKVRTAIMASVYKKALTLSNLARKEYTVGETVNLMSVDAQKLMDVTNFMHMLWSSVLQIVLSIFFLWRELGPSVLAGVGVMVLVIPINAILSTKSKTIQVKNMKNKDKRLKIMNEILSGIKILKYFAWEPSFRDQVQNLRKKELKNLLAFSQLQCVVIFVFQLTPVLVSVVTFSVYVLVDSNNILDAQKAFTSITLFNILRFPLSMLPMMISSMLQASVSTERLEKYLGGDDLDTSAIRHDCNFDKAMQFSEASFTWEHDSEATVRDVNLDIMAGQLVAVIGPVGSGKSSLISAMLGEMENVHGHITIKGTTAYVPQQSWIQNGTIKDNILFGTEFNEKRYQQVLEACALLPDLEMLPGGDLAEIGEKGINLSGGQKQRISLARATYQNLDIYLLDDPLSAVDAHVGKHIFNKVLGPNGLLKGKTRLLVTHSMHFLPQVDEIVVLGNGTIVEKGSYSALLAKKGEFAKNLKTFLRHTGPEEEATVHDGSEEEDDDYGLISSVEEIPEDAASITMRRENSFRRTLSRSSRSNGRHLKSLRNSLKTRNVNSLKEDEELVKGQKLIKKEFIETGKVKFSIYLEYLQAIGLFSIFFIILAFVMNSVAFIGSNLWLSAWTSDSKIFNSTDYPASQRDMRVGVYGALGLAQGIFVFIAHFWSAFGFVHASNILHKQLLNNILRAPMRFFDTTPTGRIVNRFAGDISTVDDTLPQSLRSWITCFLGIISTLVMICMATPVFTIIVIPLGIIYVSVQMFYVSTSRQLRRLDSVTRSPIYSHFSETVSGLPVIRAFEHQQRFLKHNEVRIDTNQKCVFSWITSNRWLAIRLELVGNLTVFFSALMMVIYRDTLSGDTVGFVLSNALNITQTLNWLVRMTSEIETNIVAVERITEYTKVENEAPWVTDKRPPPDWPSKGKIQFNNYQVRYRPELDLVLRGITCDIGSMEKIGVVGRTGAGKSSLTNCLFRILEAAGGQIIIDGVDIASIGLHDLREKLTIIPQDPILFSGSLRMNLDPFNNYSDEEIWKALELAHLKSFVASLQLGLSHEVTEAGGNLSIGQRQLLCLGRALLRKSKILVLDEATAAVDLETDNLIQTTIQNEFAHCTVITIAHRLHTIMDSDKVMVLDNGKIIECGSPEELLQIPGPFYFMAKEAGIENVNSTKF

T1 sequence (P33527 whole entry): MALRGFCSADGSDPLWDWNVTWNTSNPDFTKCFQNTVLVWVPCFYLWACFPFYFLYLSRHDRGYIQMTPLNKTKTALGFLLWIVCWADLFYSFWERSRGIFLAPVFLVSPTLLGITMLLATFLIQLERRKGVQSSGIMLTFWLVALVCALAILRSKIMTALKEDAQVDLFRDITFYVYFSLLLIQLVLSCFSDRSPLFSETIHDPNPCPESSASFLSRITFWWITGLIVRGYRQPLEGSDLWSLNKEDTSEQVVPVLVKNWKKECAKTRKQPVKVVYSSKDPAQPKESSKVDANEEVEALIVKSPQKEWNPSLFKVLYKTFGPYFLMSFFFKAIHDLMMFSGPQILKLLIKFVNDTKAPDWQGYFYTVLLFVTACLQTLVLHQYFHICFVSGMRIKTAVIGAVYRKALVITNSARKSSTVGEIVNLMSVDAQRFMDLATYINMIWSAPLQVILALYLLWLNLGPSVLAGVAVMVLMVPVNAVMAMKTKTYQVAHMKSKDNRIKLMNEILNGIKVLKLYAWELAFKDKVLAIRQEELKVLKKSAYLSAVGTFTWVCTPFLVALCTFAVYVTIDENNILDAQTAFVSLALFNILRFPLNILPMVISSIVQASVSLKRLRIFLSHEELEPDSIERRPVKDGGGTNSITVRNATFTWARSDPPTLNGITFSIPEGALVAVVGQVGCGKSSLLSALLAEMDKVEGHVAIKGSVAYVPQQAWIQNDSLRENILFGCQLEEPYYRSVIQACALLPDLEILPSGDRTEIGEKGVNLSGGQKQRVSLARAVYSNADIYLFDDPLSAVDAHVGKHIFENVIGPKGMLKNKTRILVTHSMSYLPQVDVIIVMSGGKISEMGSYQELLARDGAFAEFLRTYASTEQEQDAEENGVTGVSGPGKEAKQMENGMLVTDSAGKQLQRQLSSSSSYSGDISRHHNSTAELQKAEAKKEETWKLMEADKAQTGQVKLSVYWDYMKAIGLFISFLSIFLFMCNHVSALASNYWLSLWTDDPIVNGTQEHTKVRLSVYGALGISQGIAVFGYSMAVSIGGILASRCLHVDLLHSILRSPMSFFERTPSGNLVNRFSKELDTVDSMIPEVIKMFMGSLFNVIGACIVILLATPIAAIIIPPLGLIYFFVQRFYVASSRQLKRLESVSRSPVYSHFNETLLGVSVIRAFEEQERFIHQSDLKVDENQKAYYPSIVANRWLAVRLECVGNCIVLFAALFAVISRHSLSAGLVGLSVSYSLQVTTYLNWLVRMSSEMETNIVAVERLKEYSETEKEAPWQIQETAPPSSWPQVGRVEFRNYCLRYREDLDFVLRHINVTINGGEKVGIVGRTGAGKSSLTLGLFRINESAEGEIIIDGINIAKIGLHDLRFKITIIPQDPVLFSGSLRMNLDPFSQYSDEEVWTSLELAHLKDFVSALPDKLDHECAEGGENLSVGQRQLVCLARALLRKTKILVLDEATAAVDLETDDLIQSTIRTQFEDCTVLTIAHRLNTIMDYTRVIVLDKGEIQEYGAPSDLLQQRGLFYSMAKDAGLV

SMILES: CCc1ccc2oc(-c3ccc(OCCOCCOCCOCCOCCOc4ccc(-c5cc(=O)c6cc(CC)ccc6o5)cc4)cc3)cc(=O)c2c1
IC50 [1]: 62.6 µM
Activity [2]: Non-toxic
IC50 [3]: 46.1 µM
Activity [4]: Non-toxic

Activity [5]: 1.5
SMILES: O=c1cc(-c2ccc(OCCOCCOCCOCCOCCOCCOCCOc3ccc(-c4cc(=O)c5c(O)cc(O)cc5o4)cc3)cc2)oc2cc(O)cc(O)c12

SMILES: O=c1cc(-c2ccc(OCCOCCOCCOc3ccc(-c4cc(=O)c5c(O)cc(O)cc5o4)cc3)cc2)oc2cc(O)cc(O)c12
IC50 [1]: > 100 µM
IC50 [3]: > 100 µM

SMILES: Cc1c(-c2ccc(OCCOCCOCCOCCOCCOc3ccc(-c4oc5ccccc5c(=O)c4C)cc3)cc2)oc2ccccc2c1=O
Activity [2]: Non-toxic
Activity [4]: Non-toxic

SMILES: Cc1ccc2c(=O)cc(-c3ccc(OCCOCCOCCOCCOc4ccc(-c5cc(=O)c6ccc(C)cc6o5)cc4)cc3)oc2c1
IC50 [1]: > 100 µM
Activity [2]: Non-toxic
IC50 [3]: > 100 µM
Activity [4]: Non-toxic

SMILES: O=c1cc(-c2ccc(OCCOCCOCCOCCOc3ccc(-c4cc(=O)c5ccccc5o4)cc3)cc2)oc2ccccc12
IC50 [1]: > 100 µM
IC50 [3]: > 93 µM

Activity [6]: Not Active
Activity [7]: Not Active
SMILES: CCCN(CCC)S(=O)(=O)c1ccc(C(=O)O)cc1 [PROBENECID]
Activity (Homo sapiens): inactive

SMILES: CCc1ccc2oc(-c3ccc(OCCOCCOCCOCCOc4ccc(-c5cc(=O)c6cc(CC)ccc6o5)cc4)cc3)cc(=O)c2c1
IC50 [1]: 77.7 µM
Activity [2]: Non-toxic
IC50 [3]: 69.5 µM
Activity [4]: Non-toxic

SMILES: O=c1cc(-c2ccc(OCCOCCOCCOCCOc3ccc(-c4cc(=O)c5c(O)cc(O)cc5o4)cc3)cc2)oc2cc(O)cc(O)c12
IC50 [1]: > 100 µM
IC50 [3]: > 100 µM

SMILES: Cc1ccc2oc(-c3ccc(OCCOCCOCCOCCOCCOc4ccc(-c5cc(=O)c6cc(C)ccc6o5)cc4)cc3)cc(=O)c2c1
Activity (Homo sapiens): Active
IC50 [1]: > 100 µM
Activity [2]: Non-toxic
IC50 [3]: > 100 µM
Activity [4]: Non-toxic

SMILES: COc1cccc2c1C(=O)c1c(O)c3c(c(O)c1C2=O)C[C@@](O)(C(=O)CO)C[C@@H]3O[C@H]1C[C@H](N)[C@H](O)[C@H](C)O1 [DOXORUBICIN]
IC50 [8]: 0.063 µM
IC50 [9]: 0.577 µM
Ratio IC50 [10]: 9.2

SMILES: O=c1cc(-c2ccc(OCCOCCOCCOCCOCCOCCOCCOCCOCCOc3ccc(-c4cc(=O)c5ccccc5o4)cc3)cc2)oc2ccccc12
Activity [2]: Non-toxic
Activity [4]: Non-toxic

SMILES: Cc1ccc2c(=O)cc(-c3ccc(OCCOCCOCCOCCOCCOCCOc4ccc(-c5cc(=O)c6ccc(C)cc6o5)cc4)cc3)oc2c1
IC50 [1]: 6.1 µM
Activity [2]: Non-toxic
IC50 [3]: 10.2 µM
Activity [4]: Non-toxic

SMILES: Cc1onc2c1c(=O)n([C@H]1CCC[C@@H](CNC(=O)c3ccccc3)C1)c1cccc(Cl)c21
Activity (Mus musculus): 63%

SMILES: O=c1cc(-c2ccc(OCCOCCOCCOCCOCCOCCOCCOCCOc3ccc(-c4cc(=O)c5ccccc5o4)cc3)cc2)oc2ccccc12
Activity [2]: Non-toxic
Activity [4]: Non-toxic

SMILES: O=c1cc(-c2ccc(OCCOCCOCCOCCOCCOCCOCCOc3ccc(-c4cc(=O)c5ccccc5o4)cc3)cc2)oc2ccccc12
Activity [2]: Non-toxic
Activity [4]: Non-toxic

SMILES: Cc1ccc2c(=O)cc(-c3ccc(OCCOCCOCCOCCOCCOc4ccc(-c5cc(=O)c6ccc(C)cc6o5)cc4)cc3)oc2c1
IC50 [1]: 60.6 µM
Activity [2]: Non-toxic
IC50 [3]: 53.3 µM
Activity [4]: Non-toxic

SMILES: O=c1cc(-c2ccc(OCCOCCOCCOCCOCCOc3ccc(-c4cc(=O)c5ccc(F)cc5o4)cc3)cc2)oc2cc(F)ccc12
IC50 [1]: 17.5 µM
Activity [2]: Non-toxic
IC50 [3]: 8.9 µM
Activity [4]: Non-toxic

SMILES: Cc1c(-c2ccc(OCCOCCOCCOCCOCCOCCOc3ccc(-c4oc5ccccc5c(=O)c4C)cc3)cc2)oc2ccccc2c1=O
Activity [2]: Non-toxic
Activity [4]: Non-toxic

SMILES: COc1ccc(CCN(C)CCCC(C#N)(c2ccc(OC)c(OC)c2)C(C)C)cc1OC (centres undefined)
Activity (Homo sapiens): inactive

IC50 [11]: 22 µM
SMILES: O=c1c(O)c(-c2cc(O)c(O)c(O)c2)oc2cc(O)cc(O)c12 [MYRICETIN]

SMILES: Cc1ccc2oc(-c3ccc(OCCOCCOCCOCCOCCOCCOc4ccc(-c5cc(=O)c6cc(C)ccc6o5)cc4)cc3)cc(=O)c2c1
IC50 [1]: > 100 µM
Activity [2]: Non-toxic
IC50 [3]: > 100 µM
Activity [4]: Non-toxic

SMILES: O=c1cc(-c2ccc(OCCOCCOCCOCCOCCOCCOc3ccc(-c4cc(=O)c5ccc(F)cc5o4)cc3)cc2)oc2cc(F)ccc12
IC50 [1]: 4.4 µM
Activity [2]: Non-toxic
IC50 [3]: 5.2 µM
Activity [4]: Non-toxic

SMILES: CCc1ccc2oc(-c3ccc(OCCOCCOCCOCCOCCOCCOc4ccc(-c5cc(=O)c6cc(CC)ccc6o5)cc4)cc3)cc(=O)c2c1
IC50 [1]: > 96 µM
Activity [2]: Non-toxic
IC50 [3]: 76.2 µM
Activity [4]: Non-toxic

Activity [5]: 7.8
SMILES: O=c1cc(-c2ccc(OCCOCCOCCOCCOCCOCCOc3ccc(-c4cc(=O)c5ccccc5o4)cc3)cc2)oc2ccccc12
IC50 [1]: 3.7 µM
Activity [2]: Non-toxic
IC50 [3]: 2.8 µM
Activity [4]: Non-toxic

SMILES: Cc1ccc2oc(-c3ccc(OCCOCCOCCOCCOc4ccc(-c5cc(=O)c6cc(C)ccc6o5)cc4)cc3)cc(=O)c2c1
IC50 [1]: > 100 µM
Activity [2]: Non-toxic
IC50 [3]: > 77 µM
Activity [4]: Non-toxic

SMILES: CN(C)C(=O)CCSC(SCCC(=O)O)c1cccc(/C=C/c2ccc3ccc(Cl)cc3n2)c1 (centres undefined)
Activity (Homo sapiens): inactive

SMILES: O=c1cc(-c2ccc(OCCOCCOCCOCCOCCOCCOCCOCCOCCOCCOCCOCCOCCOc3ccc(-c4cc(=O)c5ccccc5o4)cc3)cc2)oc2ccccc12
Activity [2]: Non-toxic
Activity [4]: Non-toxic
